From ChEMBL document CHEMBL1157832, “Cytotoxic effects of tanshinones from Salvia miltiorrhiza on doxorubicin-resistant human liver cancer cells” (J Nat Prod, 2010)
pEC50: −log10 of the molar value. Active and inactive are the calls of the source. No cut-off for these calls is given here.

Tests used:
HepG2 [1] = experiment: Inhibition of […] doxorubicin efflux in doxorubicin resistant human HepG2 cells uM by flow cytometry; type: cell-based
HepG2 [2] = experiment: Effect on MRP1 protein expression in human HepG2 cells expressing wild type p53 gene at 25 uM after 24 hrs by Western blot; type: functional, cell-based
Outline: (§1)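 HepG2 cells (MEM, 10% FBS) exposed to 25 µM for 24 h; lysates run on SDS-PAGE, transferred to nitrocellulose and probed with anti-MRP1 or anti-MRP2 antibodies, ECL detection. DMSO final 0.25% (v/v).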

HepG2 [3] = experiment: Induction of apoptosis in human HepG2 cells expressing wild type p53 gene assessed as caspase 3 activation; type: functional, cell-based
Outline: (§2)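 Cells were treated for 24 h, with etoposide as positive control. Cells (1 × 10^7) were lysed for 2 h at 4 °C and spun at 16000g for 10 min. The supernatant was mixed with assay buffer and the colorimetric substrate […], and pNA release was read at 405 nm. Soluble protein was determined by BCA.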

HepG2 [4] = experiment: Effect on MRP2 protein expression in human HepG2 cells expressing wild type p53 gene at 25 uM after 24 hrs by Western blot; type: functional, cell-based; outline: as §1
Hep 3B2 [5] = experiment: Induction of apoptosis in human Hep3B cells deficient in p53 gene assessed as PARP cleavage by Western blot; type: functional, cell-based
Outline: (§3)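 Cells treated 24 h, then lysed in Tris 50 mM/NaCl 100 mM/EDTA 5 mM/pyrophosphate 67 mM/1% Triton X-100, pH 7.5, with protease inhibitors. 20 µg soluble protein on 8% SDS-PAGE, nitrocellulose transfer, anti-PARP 1:1000 overnight at 4 °C, HRP anti-rabbit 1:2000 1 h, ECL. β-actin reprobe as loading reference; band densitometry; n = 3.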

HepG2 [6] = experiment: Induction of apoptosis in human HepG2 cells expressing wild type p53 gene assessed as PARP cleavage by Western blot; type: functional, cell-based; outline: as §3
[7] = Cytotoxicity against human THLE3 cells by MTT assay; type: cell-based
Outline: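 THLE-3 immortalized liver cells cultured in BEGM kit medium, 37 °C, 5% CO2; 9 × 10^3 cells/well. After compound incubation, MTT (0.5 mg/mL) added for 3 h at 37 °C; formazan dissolved in DMSO and read at 570 nm. Untreated cells as vehicle control; DMSO final 0.25% (v/v). EC50 of growth inhibition, n = 3.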

Hep 3B2 [8] = experiment: Induction of apoptosis in human Hep3B cells deficient in p53 gene assessed as caspase 3 activation; type: functional, cell-based; outline: as §2
[9] = target: T1, Multidrug resistance-associated protein 1 (Homo sapiens, UniProt P33527); experiment: Inhibition of MRP1-mediated doxorubicin efflux in doxorubicin resistant human HepG2 cells at 100 uM by flow cytometry; type: cell-based; conditions: hepg2, 100 µM
T1 sequence (P33527 whole entry): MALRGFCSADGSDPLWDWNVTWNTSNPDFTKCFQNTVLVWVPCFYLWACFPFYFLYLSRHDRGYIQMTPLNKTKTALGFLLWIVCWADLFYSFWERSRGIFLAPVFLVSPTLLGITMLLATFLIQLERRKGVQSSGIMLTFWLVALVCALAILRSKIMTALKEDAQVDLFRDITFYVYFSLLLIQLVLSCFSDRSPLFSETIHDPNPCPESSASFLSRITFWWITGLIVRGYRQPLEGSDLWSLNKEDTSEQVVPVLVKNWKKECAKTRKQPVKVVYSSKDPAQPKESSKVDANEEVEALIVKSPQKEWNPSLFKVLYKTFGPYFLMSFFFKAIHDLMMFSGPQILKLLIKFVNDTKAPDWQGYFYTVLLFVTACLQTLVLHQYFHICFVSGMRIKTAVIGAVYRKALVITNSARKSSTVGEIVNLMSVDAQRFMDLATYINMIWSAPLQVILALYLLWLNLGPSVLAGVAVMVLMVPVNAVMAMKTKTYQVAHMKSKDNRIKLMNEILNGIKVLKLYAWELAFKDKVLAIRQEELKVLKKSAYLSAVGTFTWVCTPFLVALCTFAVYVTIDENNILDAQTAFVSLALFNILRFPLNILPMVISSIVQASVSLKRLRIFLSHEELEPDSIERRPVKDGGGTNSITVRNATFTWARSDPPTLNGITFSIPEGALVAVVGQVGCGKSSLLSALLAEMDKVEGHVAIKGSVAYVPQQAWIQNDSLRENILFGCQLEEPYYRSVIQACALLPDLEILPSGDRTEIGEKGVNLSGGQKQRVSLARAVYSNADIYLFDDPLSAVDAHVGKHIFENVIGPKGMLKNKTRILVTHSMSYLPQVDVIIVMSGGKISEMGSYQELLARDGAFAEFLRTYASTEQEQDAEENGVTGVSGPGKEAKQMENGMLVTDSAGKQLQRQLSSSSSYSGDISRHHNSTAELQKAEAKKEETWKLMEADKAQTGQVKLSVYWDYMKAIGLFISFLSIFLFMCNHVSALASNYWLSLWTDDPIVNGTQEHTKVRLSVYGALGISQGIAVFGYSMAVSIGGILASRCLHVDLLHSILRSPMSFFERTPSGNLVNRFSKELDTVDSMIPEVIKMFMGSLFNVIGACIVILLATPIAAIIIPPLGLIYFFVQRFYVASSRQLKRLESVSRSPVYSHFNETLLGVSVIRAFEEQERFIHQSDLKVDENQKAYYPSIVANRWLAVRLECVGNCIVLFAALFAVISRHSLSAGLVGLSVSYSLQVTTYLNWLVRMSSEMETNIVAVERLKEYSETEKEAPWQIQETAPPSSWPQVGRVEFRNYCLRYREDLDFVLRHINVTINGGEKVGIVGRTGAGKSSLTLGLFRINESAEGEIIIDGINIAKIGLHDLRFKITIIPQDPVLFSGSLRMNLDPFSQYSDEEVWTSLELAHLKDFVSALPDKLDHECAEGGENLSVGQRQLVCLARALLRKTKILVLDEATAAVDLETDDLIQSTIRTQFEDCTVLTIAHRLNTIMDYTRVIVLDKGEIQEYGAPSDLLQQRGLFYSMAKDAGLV

[10] = target: T1, Multidrug resistance-associated protein 1; experiment: Inhibition of MRP1-mediated doxorubicin efflux in doxorubicin resistant human HepG2 cells at 10 to 100 uM by flow cytometry; type: cell-based
PLC-PRF-5 [11] = experiment: Induction of apoptosis in human PLC/PRF/5 cells expressing mutant p53 gene (codon 249) assessed as caspase 3 activation; type: functional, cell-based
Outline: (§4)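 After 24 h treatment, 1 × 10^7 cells lysed 2 h at 4 °C and spun at 16000g for 10 min. Supernatant incubated with caspase-3 substrate […], pNA release read at 405 nm, and protein measured by BCA. Activity expressed as fold of control; etoposide as positive control.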

P-gp (ABCB1) [12] = target: T2, P-gp (ABCB1) (Homo sapiens, UniProt P08183); experiment: Inhibition of P-gp in doxorubicin-resistant human HepG2 cells assessed as potentiation of doxorubicin cytostatic effect at 25 uM by MTT assay; type: cell-based; conditions: probe doxorubicin
T2 sequence (P08183 whole entry): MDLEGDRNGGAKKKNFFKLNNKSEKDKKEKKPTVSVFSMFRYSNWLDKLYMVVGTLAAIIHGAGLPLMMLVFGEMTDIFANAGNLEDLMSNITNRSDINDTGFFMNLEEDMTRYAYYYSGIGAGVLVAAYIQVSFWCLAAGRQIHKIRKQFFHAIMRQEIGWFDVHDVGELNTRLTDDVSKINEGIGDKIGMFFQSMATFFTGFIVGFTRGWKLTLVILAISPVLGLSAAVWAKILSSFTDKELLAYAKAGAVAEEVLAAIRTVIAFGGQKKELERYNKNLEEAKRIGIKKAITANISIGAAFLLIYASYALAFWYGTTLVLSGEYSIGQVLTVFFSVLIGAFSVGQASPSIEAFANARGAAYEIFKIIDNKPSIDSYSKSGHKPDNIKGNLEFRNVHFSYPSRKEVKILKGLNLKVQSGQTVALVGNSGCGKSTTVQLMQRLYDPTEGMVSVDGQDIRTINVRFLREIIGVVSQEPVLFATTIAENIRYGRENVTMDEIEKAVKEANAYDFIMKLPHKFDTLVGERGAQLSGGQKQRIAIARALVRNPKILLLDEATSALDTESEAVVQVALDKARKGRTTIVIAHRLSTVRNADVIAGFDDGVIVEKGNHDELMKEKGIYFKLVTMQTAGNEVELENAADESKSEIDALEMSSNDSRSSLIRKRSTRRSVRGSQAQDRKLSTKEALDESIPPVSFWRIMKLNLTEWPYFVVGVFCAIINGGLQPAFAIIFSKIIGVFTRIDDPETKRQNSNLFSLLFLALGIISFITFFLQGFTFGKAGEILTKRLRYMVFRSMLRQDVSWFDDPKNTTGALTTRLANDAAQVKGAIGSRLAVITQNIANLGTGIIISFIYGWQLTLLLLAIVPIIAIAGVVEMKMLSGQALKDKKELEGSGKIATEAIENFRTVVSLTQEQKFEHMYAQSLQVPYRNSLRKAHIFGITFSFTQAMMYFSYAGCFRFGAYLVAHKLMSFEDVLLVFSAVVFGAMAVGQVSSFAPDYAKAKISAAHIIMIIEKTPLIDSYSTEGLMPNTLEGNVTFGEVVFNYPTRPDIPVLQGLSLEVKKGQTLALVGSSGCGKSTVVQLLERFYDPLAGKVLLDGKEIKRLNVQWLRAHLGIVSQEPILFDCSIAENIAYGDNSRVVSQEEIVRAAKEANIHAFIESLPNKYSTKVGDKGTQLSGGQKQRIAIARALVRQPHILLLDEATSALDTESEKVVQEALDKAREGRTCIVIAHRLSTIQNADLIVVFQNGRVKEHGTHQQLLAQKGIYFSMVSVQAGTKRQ
Outline: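 R-HepG2 cells (doxorubicin-selected HepG2 subclone kept in RPMI 1640 with 1.2 µM doxorubicin) co-treated with compound and doxorubicin; growth read by MTT (0.5 mg/mL, 3 h, 570 nm). Interaction scored by Chou–Talalay combination index at EC20/EC50 levels, Loewe additivity and Bliss independence.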

HepG2 [13] = experiment: Cytotoxicity against doxorubicin resistant human HepG2 cells expressing wild type p53 gene by MTT assay; type: functional, cell-based
Outline: (§5)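 Proliferation was measured by MTT. Cells were seeded at 9 × 10^3 per well and exposed to drug for an unstated period. MTT (0.5 mg/mL) was then added for 3 h at 37 °C, formazan was dissolved in DMSO, and absorbance was read at 570 nm against untreated vehicle controls (final DMSO 0.25% v/v). HepG2 was grown in MEM. Hep3B and PLC/PRF/5 were grown in DMEM with nonessential amino acids and 10% FBS. The doxorubicin-resistant HepG2 subclone was grown in RPMI 1640 with 10% FBS plus 1.2 µM doxorubicin to maintain Pgp.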

HepG2 [14] = experiment: Cytotoxicity against human HepG2 cells expressing wild type p53 gene by MTT assay; type: functional, cell-based; outline: as §5
[15] = Cytotoxicity against human PLC/PRF/5 cells expressing mutant p53 gene (codon 249) by MTT assay; type: functional, cell-based; outline: as §5
[16] = Cytotoxicity against human Hep3B cells deficient in p53 gene by MTT assay; type: functional, cell-based, Hep 3B2; outline: as §5
P-gp (ABCB1) [17] = target: T2, P-gp (ABCB1); experiment: Inhibition of P-gp in doxorubicin-resistant human HepG2 cells assessed as potentiation of doxorubicin cytostatic effect at 6.25 uM by MTT assay; type: cell-based; conditions: probe doxorubicin
PLC-PRF-5 [18] = experiment: Induction of apoptosis in human PLC/PRF/5 cells expressing mutant p53 gene (codon 249) assessed as PARP cleavage by Western blot; type: functional, cell-based; outline: as §3
PLC-PRF-5 [19] = experiment: Induction of apoptosis in human PLC/PRF/5 cells expressing mutant p53 gene (codon 249) assessed as caspase 3 activation at 6.25 uM relative to control; type: functional; outline: as §4
HepG2 [20] = experiment: Induction of apoptosis in human HepG2 cells expressing wild type p53 gene assessed as caspase 3 activation at 6.25 uM relative to control; type: functional; outline: as §4

SMILES | Activity (HepG2 [2]) | Activity (HepG2 [3]) | Activity (HepG2 [4]) | Activity (Hep 3B2 [5]) | Activity (HepG2 [6]) | pEC50 [7] | Activity (Hep 3B2 [8]) | pEC50 (HepG2 [13]) | pEC50 (HepG2 [14]) | pEC50 [15] | pEC50 [16] | further results
C=C(CC)C(=O)c1ccc(OCC(=O)O)c(Cl)c1Cl |  |  |  |  |  |  |  |  |  |  |  | inhibition (HepG2 [1]): Active
Cc1coc2c1C(=O)C(=O)c1c-2ccc2c1CCCC2(C)C [TANSHINONE IIA] | inactive | Active | inactive | inactive | Dose-dependent effect | 4.24 | inactive |  |  |  |  | 
COc1cc([C@@H]2c3cc4c(cc3[C@@H](O[C@@H]3O[C@@H]5CO[C@@H](C)O[C@H]5[C@H](O)[C@H]3O)[C@H]3COC(=O)[C@H]23)OCO4)cc(OC)c1O |  | Active |  |  |  |  | inactive |  |  |  |  | 
COc1ccc2c(c1)c(CC(=O)O)c(C)n2C(=O)c1ccc(Cl)cc1 [INDOMETHACIN] |  |  |  |  |  |  |  |  |  |  |  | inhibition (INH) [9]: Active; inhibition (INH) [10]: Not Active
C[C@H]1COC2=C1C(=O)C(=O)c1c2ccc2c1CCCC2(C)C [CRYPTOTANSHINONE] | inactive | Active | inactive | inactive | Dose-dependent effect | 4.64 | inactive |  |  |  |  | Activity (PLC-PRF-5 [11]): Dose-dependent effect; inhibition at 25 µM (P-gp (ABCB1) [12]): 50%
COc1cccc2c1C(=O)c1c(O)c3c(c(O)c1C2=O)C[C@@](O)(C(=O)CO)C[C@@H]3O[C@H]1C[C@H](N)[C@H](O)[C@H](C)O1 [DOXORUBICIN] |  |  |  |  |  |  |  | < 5.00 | 5.21 | < 5.00 | 5.25 | 
Cc1coc2c1C(=O)C(=O)c1c-2ccc2c(C)cccc12 [TANSHINONE I] | inactive | Active | inactive | inactive | Dose-dependent effect | 4.13 | inactive | < 5.00 | 5.20 | < 5.00 | < 5.00 | inhibition at 6.25 µM (P-gp (ABCB1) [17]): 50%; Activity (PLC-PRF-5 [18]): Active
Cc1cccc2c3c(ccc12)C1=C(C(=O)C3=O)[C@@H](C)CO1 [DIHYDROTANSHINONE I] | inactive | Active | inactive | inactive | Dose-dependent effect | 5.19 | inactive | 5.33 | 5.60 | < 5.00 | 5.26 | fold change (FC) (PLC-PRF-5 [19]): 2.5; fold change (FC) (HepG2 [20]): 2; Activity (PLC-PRF-5 [18]): Active
